The source made the active and inactive calls. The rule behind the calls is not given here.
Key:
[1] = system: Mycobacterium tuberculosis; assay: Antitubercular activity against RIF/INH-tolerant persistent Mycobacterium tuberculosis H37Rv assessed as reduction of viable bacteria at 4.9 uM incubated for 14 days followed by drug wash-out and measured after 21 days; assay type: functional, organism-based; settings: time 14.0 day
Outline: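 Static at 37 °C for 14 days, washed twice, resuspended in fresh 7H9 and recovered for 28 days. CFU plated 21 and 28 days after drug removal.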

[2] = Metabolic stability of the compound in CD-1 mouse liver microsomes assessed as parent compound remaining at 5 uM preincubated for 5 mins followed by NADPH addition and measured after 30 mins by LC-TOF/MS analysis; assay type: ADME, Microsome; settings: time 35 min, read-out: Stability
Outline: (§1)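 Mouse liver microsomes incubated with compound in the presence of NADPH. Read-out is % parent compound remaining after 30 min.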

[3] = Cmax in CD-1 mouse at 10 mg/kg, po by LC/MS/MS analysis; assay type: ADME, organism-based; design: dose 10 mg/kg, route po; settings: in vivo
Outline: (§2)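 CD1 mice dosed orally at 10 mg/kg (snapshot PK study). Plasma levels followed over 5 h by LC/MS/MS. T1/2, Cmax and AUC_last derived from the plasma profile.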

[4] = Half life in CD-1 mouse at 10 mg/kg, po by LC/MS/MS analysis; assay type: ADME, organism-based; settings: in vivo; outline: as §2
[5] = Bioavailability in CD-1 mouse at 10 mg/kg, ip by LC/MS/MS analysis; assay type: ADME, organism-based; settings: in vivo
Outline: (§3)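 Full PK study in CD1 mice at 10 mg/kg given by oral, intravenous and intraperitoneal routes. Plasma levels monitored over 8 h by LC/MS/MS.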

[6] = Volume of distribution in CD-1 mouse at 10 mg/kg by LC/MS/MS analysis; assay type: ADME, organism-based; settings: in vivo; outline: as §3
[7] = system: Mycobacterium tuberculosis; assay: Antitubercular activity against non-replicating Mycobacterium tuberculosis H37Rv expressing luxCDAB assessed as inhibition of bacterial growth incubated for 7 days under hypoxia conditions followed by incubation in normoxia conditions for 5 days by luminescence based analysis; assay type: functional; settings: 288 h, time 12 day
[8] = Metabolic stability of the compound in CD-1 mouse liver microsomes at 5 uM by LC-TOF/MS analysis; assay type: ADME, Microsome; outline: as §1
[9] = Oral bioavailability in CD-1 mouse at 10 mg/kg by LC/MS/MS analysis; assay type: ADME, organism-based; settings: in vivo; outline: as §3
[10] = AUC(last) in CD-1 mouse at 10 mg/kg, po by LC/MS/MS analysis; assay type: ADME, organism-based; design: dose 10 mg/kg, route po; settings: in vivo; outline: as §2

Row | SMILES | Activity [1] | remaining at 0.5 h, 5 µM [2] [%] | Cmax [3] [ng/mL] | t1/2 [4] [h] | bioavailability [5] [%] | Vd [6] [L/kg] | MIC50 [7] [µM] | MIC90 [7] [µM] | Stability [8] | bioavailability [9] [%] | AUClast [10] [ng·h/mL]
1 | CC[C@@H](CO)NCCN[C@@H](CC)CO | inactive | – | – | – | – | – | – | – | – | – | –
2 | Cc1cccc(-c2nc(Nc3ccncc3)c3ccn(C)c3n2)n1 | – | 39 | 280 | 1.9 | 65 | 4.65 | < 1 | < 1 | Stable | 25 | 640

From ChEMBL document CHEMBL5370647 (J Med Chem, 2023)
